{
  "source": "ChEMBL document CHEMBL1165916",
  "about": "“Interactions of 1-methyl-3-phenylpyrrolidine and 3-methyl-1-phenyl-3-azabicyclo[3.1.0]hexane with monoamine oxidase B” (Bioorg Med Chem, 2010)",
  "key": {"[1]": {"species_on_record": "Papio hamadryas", "assay": "Activity at baboon liver mitochondrial MAO-B assessed as H2O2 production at 250 uM after 20 mins", "summary_of_the_method": "(§1)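 Baboon liver mitochondria (0.15 mg protein/mL) incubated with substrate and chromogenic solution at 37 °C in 100 mM sodium phosphate, pH 7.4. Reactions stopped at 2.5–20 min with (R)-deprenyl on ice and centrifuged. H2O2 read by peroxidase-coupled spectrophotometric assay against an 11–88 µM calibration. Triplicate, means ± SEM.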"}, "[2]": {"test_system": "Mus musculus", "assay": "Neurotoxicity in C57BL/6 mouse assessed as depletion of dopamine level in striatum at 238 umol/kg, ip after 7 days by HPLC-ECD analysis relative to control", "assay_type": "toxicity, organism-based", "conditions": "in vivo, 168 h", "summary_of_the_method": "(§2)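 Saline controls run alongside. Mice killed by cervical dislocation 7 days later. Striatal dopamine measured by HPLC-ECD, means ± SEM.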"}, "[3]": {"species_on_record": "Papio hamadryas", "assay": "Activity at baboon liver mitochondrial MAO-B assessed as H2O2 production at Vmax concentration after 20 mins"}, "[4]": {"species_on_record": "Papio hamadryas", "assay": "Activity at baboon liver mitochondrial MAO-B assessed as initial rate of H2O2 production after 20 mins assessed per mg of mitochondrial protein", "summary_of_the_method": "(§3)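 Incubation time was set within the linear range for each substrate. Stopped with (R)-deprenyl on ice; peroxidase-coupled spectrophotometric read-out. Rates in nmol/min-mg protein, fitted to Michaelis–Menten. Triplicate or duplicate.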"}, "[5]": {"species_on_record": "Papio hamadryas", "assay": "Ratio of Vmax to Km for baboon liver mitochondrial MAO-B assessed per mg of protein after 20 mins", "summary_of_the_method": "as §3"}, "[6]": {"species_on_record": "Papio hamadryas", "assay": "Activity at baboon liver mitochondrial MAO-B assessed as initial rate of H2O2 production after 20 mins", "summary_of_the_method": "as §3"}, "[7]": {"species_on_record": "Papio hamadryas", "assay": "Activity at baboon liver mitochondrial MAO-B assessed as H2O2 production at 500 uM after 20 mins pretreated with MAOB inhibitor (R)-deprenyl"}, "[8]": {"species_on_record": "Papio hamadryas", "assay": "Activity at baboon liver mitochondrial MAO-B assessed as initial rate of H2O2 production after 12.5 mins assessed per mg of mitochondrial protein", "summary_of_the_method": "(§4)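 Baboon liver mitochondrial fraction (0.15 mg protein/mL; protein by Bradford) was incubated with substrate in 100 mM sodium phosphate, pH 7.4, at 37 °C for 12.5 min. (R)-Deprenyl (5 mM stock) was added and the samples were placed on ice, then centrifuged. H2O2 was read by peroxidase-coupled spectrophotometry against an 11–88 µM calibration. Initial rates were taken at eight substrate levels, in duplicate. Km and Vmax came from a Michaelis–Menten fit, with rates as nmol H2O2/min-mg protein.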"}, "[9]": {"species_on_record": "Papio hamadryas", "assay": "Activity at baboon liver mitochondrial MAO-B assessed as H2O2 production at 500 uM after 6 to 15 mins pretreated with (R)-deprenyl", "summary_of_the_method": "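Mitochondria (0.3 mg protein/mL) were preincubated with (R)-deprenyl at 37 °C in 100 mM sodium phosphate, pH 7.4. They were then added to 500 µM substrate to give 0.15 mg protein/mL, with chromogenic solution, at 37 °C. Reactions were stopped with (R)-deprenyl, and H2O2 was measured by peroxidase-coupled spectrophotometry. Values were compared with fully active controls preincubated without inactivator.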"}, "[10]": {"species_on_record": "Papio hamadryas", "assay": "Ratio of Vmax to Km for baboon liver mitochondrial MAO-B assessed per mg of protein after 12.5 mins", "summary_of_the_method": "as §4"}, "[11]": {"species_on_record": "Papio hamadryas", "assay": "Activity at baboon liver mitochondrial MAO-B assessed as initial rate of H2O2 production after 12.5 mins", "summary_of_the_method": "as §4"}, "[12]": {"test_system": "Mus musculus", "assay": "Neurotoxicity in C57BL/6 mouse assessed as depletion of dopamine level in striatum at 167 umol/kg, ip after 7 days by HPLC-ECD analysis relative to control", "assay_type": "toxicity, organism-based", "conditions": "in vivo, 168 h", "summary_of_the_method": "as §2"}, "[13]": {"species_on_record": "Papio hamadryas", "assay": "Activity at baboon liver mitochondrial MAO-B assessed as initial rate of H2O2 production after 8 mins", "summary_of_the_method": "(§5)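 Baboon liver mitochondria stored at −70 °C and diluted with phosphate buffer containing 50% glycerol. MAO-B at 0.15 mg protein/mL in 100 mM sodium phosphate, pH 7.4, 37 °C, with eight substrate concentrations spanning two orders of magnitude. Incubation lasted 6 or 8 min (linear period). Stopped with (R)-deprenyl on ice, then centrifuged. H2O2 measured by peroxidase-coupled spectrophotometry against an 11–88 µM calibration. Duplicates; Michaelis–Menten fit gave Km, Vmax (nmol/min-mg), Vmax/Km.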"}, "[14]": {"species_on_record": "Papio hamadryas", "assay": "Ratio of Vmax to Km for baboon liver mitochondrial MAO-B assessed per mg of protein after 8 mins", "summary_of_the_method": "as §5"}, "[15]": {"species_on_record": "Papio hamadryas", "assay": "Activity at baboon liver mitochondrial MAO-B assessed as initial rate of H2O2 production after 8 mins assessed per mg of mitochondrial protein", "summary_of_the_method": "as §5"}, "[16]": {"species_on_record": "Papio hamadryas", "assay": "Activity at baboon liver mitochondrial MAO-B assessed as initial rate of H2O2 production after 15 mins", "summary_of_the_method": "as §3"}, "[17]": {"species_on_record": "Papio hamadryas", "assay": "Activity at baboon liver mitochondrial MAO-B assessed as initial rate of H2O2 production after 15 mins assessed per mg of mitochondrial protein", "summary_of_the_method": "as §3"}, "[18]": {"species_on_record": "Papio hamadryas", "assay": "Activity at baboon liver mitochondrial MAO-B assessed as H2O2 production at 500 uM after 20 mins", "summary_of_the_method": "as §1"}, "[19]": {"species_on_record": "Papio hamadryas", "assay": "Activity at baboon liver mitochondrial MAO-B assessed as H2O2 production at Vmax concentration after 15 mins"}, "[20]": {"species_on_record": "Papio hamadryas", "assay": "Ratio of Vmax to Km for baboon liver mitochondrial MAO-B assessed per mg of protein after 15 mins", "summary_of_the_method": "as §3"}, "[21]": {"species_on_record": "Papio hamadryas", "assay": "Activity at baboon liver mitochondrial MAO-B assessed as H2O2 production at 250 uM after 15 mins pretreated with MAOB inhibitor (R)-deprenyl"}, "[22]": {"species_on_record": "Papio hamadryas", "assay": "Activity at baboon liver mitochondrial MAO-B assessed as H2O2 production at 250 uM after 15 mins", "summary_of_the_method": "as §1"}, "[23]": {"species_on_record": "Papio hamadryas", "assay": "Activity at baboon liver mitochondrial MAO-B assessed as initial rate of H2O2 production after 10 mins", "summary_of_the_method": "as §3"}, "[24]": {"species_on_record": "Papio hamadryas", "assay": "Ratio of Vmax to Km for baboon liver mitochondrial MAO-B assessed per mg of protein after 10 mins", "summary_of_the_method": "as §3"}, "[25]": {"species_on_record": "Papio hamadryas", "assay": "Activity at baboon liver mitochondrial MAO-B assessed as initial rate of H2O2 production after 10 mins assessed per mg of mitochondrial protein", "summary_of_the_method": "as §3"}, "[26]": {"species_on_record": "Papio hamadryas", "assay": "Activity at baboon liver mitochondrial MAO-B assessed as H2O2 production at 250 uM after 6 to 15 mins pretreated with (R)-deprenyl"}, "[27]": {"species_on_record": "Papio hamadryas", "assay": "Activity at baboon liver mitochondrial MAO-B assessed as initial rate of H2O2 production after 6 mins", "summary_of_the_method": "as §5"}, "[28]": {"species_on_record": "Papio hamadryas", "assay": "Ratio of Vmax to Km for baboon liver mitochondrial MAO-B assessed per mg of protein after 6 mins", "summary_of_the_method": "as §5"}, "[29]": {"species_on_record": "Papio hamadryas", "assay": "Activity at baboon liver mitochondrial MAO-B assessed as initial rate of H2O2 production after 6 mins assessed per mg of mitochondrial protein", "summary_of_the_method": "as §5"}},
  "note": "Activity calls are given as the source filed them. No cut-off for these calls is given here.",
  "data": [
    {"molecule": "CN1CCC(c2ccccc2)C1.O=C(O)C(=O)O", "note": "(racemic)", "values": [
      {"measurement": "Activity", "setting": "[1]", "value": "Active"},
      {"measurement": "Activity", "setting": "[2]", "value": 99, "unit": "%"},
      {"measurement": "Activity", "setting": "[3]", "value": 6, "unit": "%"},
      {"measurement": "Vmax", "setting": "[4]", "value": 8.37, "unit": "nmol/min"},
      {"measurement": "Vmax/Km", "setting": "[5]", "value": 0.04, "unit": "min⁻¹"},
      {"measurement": "Km", "setting": "[6]", "value": 234, "unit": "µM"},
      {"measurement": "Activity", "setting": "[7]", "value": 1.92, "unit": "µM"}
    ]},
    {"molecule": "CN1CC=C(c2ccccc2)CC1.Cl", "values": [
      {"measurement": "Vmax", "setting": "[8]", "value": 11.7, "unit": "nmol/min"},
      {"measurement": "Activity", "setting": "[9]", "value": 5, "unit": "%"},
      {"measurement": "Vmax/Km", "setting": "[10]", "value": 0.14, "unit": "min⁻¹"},
      {"measurement": "Km", "setting": "[11]", "value": 81.8, "unit": "µM"},
      {"measurement": "Activity", "setting": "[12]", "value": 27, "unit": "%"}
    ]},
    {"molecule": "NCc1ccccc1", "values": [
      {"measurement": "Km", "setting": "[13]", "value": 249, "unit": "µM"},
      {"measurement": "Activity", "setting": "[9]", "value": 5, "unit": "%"},
      {"measurement": "Vmax/Km", "setting": "[14]", "value": 0.17, "unit": "min⁻¹"},
      {"measurement": "Vmax", "setting": "[15]", "value": 42.4, "unit": "nmol/min/mg"}
    ]},
    {"molecule": "CN1CC2CC2(c2ccccc2)C1.O=C(O)C(=O)O", "note": "(racemic)", "values": [
      {"measurement": "Km", "setting": "[16]", "value": 148, "unit": "µM"},
      {"measurement": "Activity", "setting": "[1]", "value": "Active"},
      {"measurement": "Activity", "setting": "[2]", "value": 111, "unit": "%"},
      {"measurement": "Vmax", "setting": "[17]", "value": 16.9, "unit": "nmol/min"},
      {"measurement": "Activity", "setting": "[18]", "value": "Active"},
      {"measurement": "Activity", "setting": "[19]", "value": 6, "unit": "%"},
      {"measurement": "Vmax/Km", "setting": "[20]", "value": 0.11, "unit": "min⁻¹"},
      {"measurement": "Activity", "setting": "[21]", "value": 1.79, "unit": "µM"},
      {"measurement": "Activity", "setting": "[22]", "value": 27.3, "unit": "µM"}
    ]},
    {"molecule": "CN1CC=C(c2ccccc2)C1", "values": [
      {"measurement": "Km", "setting": "[23]", "value": 100, "unit": "µM"},
      {"measurement": "Vmax/Km", "setting": "[24]", "value": 0.28, "unit": "min⁻¹"},
      {"measurement": "Vmax", "setting": "[25]", "value": 27.9, "unit": "nmol/min"}
    ]},
    {"molecule": "CN1CC=C(c2cccn2C)CC1", "values": [
      {"measurement": "Km", "setting": "[23]", "value": 43.4, "unit": "µM"},
      {"measurement": "Vmax/Km", "setting": "[24]", "value": 0.51, "unit": "min⁻¹"},
      {"measurement": "Vmax", "setting": "[25]", "value": 22.2, "unit": "nmol/min"},
      {"measurement": "Activity", "setting": "[26]", "value": 5, "unit": "%"}
    ]},
    {"molecule": "NCCC(=O)c1ccccc1N", "values": [
      {"measurement": "Km", "setting": "[27]", "value": 58.9, "unit": "µM"},
      {"measurement": "Vmax/Km", "setting": "[28]", "value": 0.85, "unit": "min⁻¹"},
      {"measurement": "Activity", "setting": "[9]", "value": 5, "unit": "%"},
      {"measurement": "Vmax", "setting": "[29]", "value": 50, "unit": "nmol/min/mg"}
    ]},
    {"molecule": "CN1CCC(c2ccccc2)CC1", "values": [
      {"measurement": "Vmax", "setting": "[17]", "value": "inactive"}
    ]}
  ]
}
